Experimental data: ChEMBL document CHEMBL4396944, “A fluorogenic H2S-triggered prodrug based on thiolysis of the NBD amine” (Bioorg Med Chem Lett, 2019)
Active and inactive are the calls of the source. No cut-off for these calls is given here.

Legend:
[1] = Prodrug activation in pH 7.4 PBS buffer assessed as ciprofloxacin formation by measuring increase in fluorescence at 5 uM in presence of Na2S at 415 nanometer by fluorescence assay relative to control; conditions: pH 7.4, 5 µM
Outline: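 Prodrug at 5 µM mixed with Na2S (100 µM) in PBS; fluorescence spectra recorded over time, excitation 280 nm. Emission at 415 nm plotted against time and fitted to give k_obs. Repeated at several Na2S concentrations; slope of k_obs versus [Na2S] gives k2.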

Escherichia coli [2] = experiment: Antibacterial activity against Escherichia coli BL21(DE3) incubated for 12 hrs in presence of L-Cys by UV-Vis spectrophotometric analysis; format: functional, organism-based
Outline: (§1)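 E. coli cultured in LB medium with additions of 30 nM prodrug, 30 nM NBD-SH, 50 µM Na2S, 5 mM L-Cys, or combinations (Na2S or L-Cys plus 30 nM prodrug); incubated 12 h, then bacterial density read as OD600.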

[3] = Prodrug activation in pH 7.4 PBS buffer assessed as formation of ciprofloxacin by measuring reaction rate constant at 5 uM in presence of Na2S by fluorescence assay; conditions: pH 7.4, 5 µM
Outline: (§2)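 Fluorescence spectra over time of 5 µM prodrug with 100 µM Na2S in PBS, excitation 280 nm; emission at 415 nm versus time fitted to give kobs; kobs plotted against Na2S concentration, slope of linear fit gives k2.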

Escherichia coli [4] = experiment: Antibacterial activity against Escherichia coli BL21(DE3) at 30 nM incubated for 12 hrs by UV-Vis spectrophotometric analysis; format: functional, organism-based; outline: as §1
[5] = Prodrug activation in pH 7.4 PBS buffer assessed as absorption peak for ciprofloxacin formation at 10 uM in presence of Na2S by UV-Vis spectrophotometric analysis; conditions: pH 7.4, 10 µM
Outline: (§3)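 Absorption spectra recorded over time for 10 µM prodrug with 200 µM Na2S in 50 mM PBS, pH 7.4; bands followed at 350, 490 and new 530 nm; kinetics followed by intensity at 560 nm.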

Escherichia coli [6] = experiment: Antibacterial activity against Escherichia coli BL21(DE3) incubated for 12 hrs in presence of Na2S by UV-Vis spectrophotometric analysis; format: functional; outline: as §1
Escherichia coli [7] = experiment: Antibacterial activity against Escherichia coli BL21(DE3) at 30 nM incubated for 12 hrs in presence of GSH by UV-Vis spectrophotometric analysis; format: functional, organism-based
[8] = Solubility of compound in 20 mM PBS buffer at pH 7.4 in presence of Na2S by UV-Vis spectrophotometric analysis; format: physicochemical
[9] = Prodrug activation in pH 7.4 PBS buffer at 5 uM incubated for 30 mins in presence of GSH by fluorescence assay; conditions: pH 7.4, 0.5 h
Outline: (§4)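 Fluorescence of prodrug checked in PBS after exposure to millimolar biothiols, 10 mM GSH or 5 mM Cys.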

[10] = Prodrug activation in pH 7.4 PBS buffer assessed as second order rate constant at 10 uM in presence of Na2S by UV-Vis spectrophotometric analysis; conditions: pH 7.4, 10 µM
[11] = Prodrug activation in pH 7.4 PBS buffer at 5 uM incubated for 30 mins in presence of Cys by fluorescence assay; conditions: pH 7.4, 0.5 h; outline: as §4
Escherichia coli [12] = experiment: Antibacterial activity against Escherichia coli BL21(DE3) at 30 nM incubated for 12 hrs in presence of H2S by UV-Vis spectrophotometric analysis; format: functional, organism-based; outline: as §1
[13] = Prodrug activation in pH 7.4 PBS buffer assessed as ciprofloxacin formation by measuring increase in fluorescence at 5 uM in presence of Na2S at 415 nanometer by fluorescence assay; conditions: pH 7.4, 5 µM, TDE = time-dependent effect; outline: as §2
[14] = Prodrug activation in pH 7.4 PBS buffer at 5 uM incubated for 30 mins in presence of 50 to 200 uM H2O2 by fluorescence assay; conditions: pH 7.4, 0.5 h
Outline: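 Fluorescence of prodrug read in PBS after exposure to a range of H2O2 concentrations up to 200 µM.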

[15] = Prodrug activation in pH 7.4 PBS buffer assessed as absorption peak for NBD fluorophore formation at 10 uM in presence of Na2S by UV-Vis spectrophotometric analysis; conditions: pH 7.4, 10 µM; outline: as §3
Escherichia coli [16] = experiment: Antibacterial activity against Escherichia coli BL21(DE3) at lower concentration incubated for 12 hrs by UV-Vis spectrophotometric analysis; format: functional, organism-based
Outline: (§5)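 E. coli grown in LB medium with the prodrug added, alone or together with 50 µM Na2S (H2S source) or 5 mM L-Cys. Cultures were incubated for 12 h, at 37 °C where stated, and growth was read as OD600 per sample. Controls: Na2S or L-Cys alone, and 30 nM NBD-SH by-product.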

Escherichia coli [17] = experiment: Antibacterial activity against Escherichia coli BL21(DE3) at >0.2 uM incubated for 12 hrs by UV-Vis spectrophotometric analysis; format: functional, organism-based
Escherichia coli [18] = experiment: Antibacterial activity against Escherichia coli BL21(DE3) incubated for 12 hrs by UV-Vis spectrophotometric analysis; format: functional, organism-based; outline: as §5

fold change (FC) [1] | K [3] [M⁻¹ s⁻¹] | Activity [5] [nm] | MIC (Escherichia coli [6]) [µM] | solubility [8] [µM] | Drug metabolism [9] | k2 [10] [M⁻¹ s⁻¹] | Drug metabolism [11] | Drug metabolism [13] | Drug metabolism [14] | Activity [15] [nm] | SMILES | Activity (Escherichia coli [2]) | Activity (Escherichia coli [4]) | Activity (Escherichia coli [7]) | Activity (Escherichia coli [12]) | Activity (Escherichia coli [16]) | Activity (Escherichia coli [17]) | Activity (Escherichia coli [18])
62 | 12 | 350 | 0.03 | 17 | Metabolite_Notdetected | 12.9 | Metabolite_Notdetected | Tde | Metabolite_Notdetected | 490 | O=C(O)c1cn(C2CC2)c2cc(N3CCN(c4ccc([N+](=O)[O-])c5nonc45)CC3)c(F)cc2c1=O | Active | inactive | inactive | Active | Active | Active | –
– | – | – | – | – | – | – | – | – | – | – | O=[N+]([O-])c1ccc(S)c2nonc12 | – | – | – | – | inactive | – | inactive
